The results in this text go back to ChEMBL document CHEMBL1933027, “Time-dependent botulinum neurotoxin serotype A metalloprotease inhibitors” (Bioorg Med Chem, 2011).

In assay [1] the target is T1, Botulinum neurotoxin type A (Clostridium botulinum, UniProt P0DPI0). The assay can be described thus: Inhibition of Clostridium botulinum BoNT/A light chain after 40 mins by HPLC assay. An outline of the steps: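 Incubation was at 37 °C for 40 min with 6 nM BoNT/A LC and 60 μM 17-mer SNAPtide substrate. Samples were separated by reverse-phase C18 HPLC, effluent was monitored at 365 nm, and peaks were quantified by integration.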
T1 sequence (P0DPI0 2-448 limits assumed): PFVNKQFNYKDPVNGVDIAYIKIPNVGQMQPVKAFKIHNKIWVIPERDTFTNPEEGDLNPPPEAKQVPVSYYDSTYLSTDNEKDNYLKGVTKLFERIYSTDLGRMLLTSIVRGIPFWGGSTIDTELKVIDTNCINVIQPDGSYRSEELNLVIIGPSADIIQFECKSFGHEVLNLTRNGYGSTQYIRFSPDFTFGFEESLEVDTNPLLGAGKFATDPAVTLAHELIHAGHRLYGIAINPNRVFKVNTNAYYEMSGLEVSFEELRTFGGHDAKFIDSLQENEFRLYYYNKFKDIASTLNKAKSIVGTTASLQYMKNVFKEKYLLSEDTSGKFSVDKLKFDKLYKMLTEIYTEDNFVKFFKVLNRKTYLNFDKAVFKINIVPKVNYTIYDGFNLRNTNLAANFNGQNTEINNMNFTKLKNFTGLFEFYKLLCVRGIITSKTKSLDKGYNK

In assay [2] the target is Botulinum neurotoxin type A (Clostridium botulinum) (UniProt P0DPI0).
Sequence of Botulinum neurotoxin type A (Clostridium botulinum) (P0DPI0 2-448 limits assumed): as above
Assay [3] has the same target. The assay can be described thus: Inhibition of Clostridium botulinum BoNT/A light chain-mediated SNAP-25 substrate cleavage preincubated for 15 mins in presence of glutathione before substrate addition by FRET assay. In a few lines: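 The potential inactivator (2.5 or 5 mM) was preincubated with compound in the assay mixture for 15 min at 37 °C. 17-mer SNAP-25 substrate and BoNT/A LC were then added, and activity was read in the FRET assay (37 °C, 40 min, ex 398/em 485 nm).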

Assay [4] shares this target. The assay can be described thus: Inhibition of clostridium botulinum BoNT/A-mediated SNAP-25 substrate cleavage in chicken neurons at 30 uM preincubated for 15 mins before substrate addition.
Assay [5] deals with T2, Botulinum neurotoxin type B (Clostridium botulinum, UniProt P10844).
T2 sequence (P10844 whole entry): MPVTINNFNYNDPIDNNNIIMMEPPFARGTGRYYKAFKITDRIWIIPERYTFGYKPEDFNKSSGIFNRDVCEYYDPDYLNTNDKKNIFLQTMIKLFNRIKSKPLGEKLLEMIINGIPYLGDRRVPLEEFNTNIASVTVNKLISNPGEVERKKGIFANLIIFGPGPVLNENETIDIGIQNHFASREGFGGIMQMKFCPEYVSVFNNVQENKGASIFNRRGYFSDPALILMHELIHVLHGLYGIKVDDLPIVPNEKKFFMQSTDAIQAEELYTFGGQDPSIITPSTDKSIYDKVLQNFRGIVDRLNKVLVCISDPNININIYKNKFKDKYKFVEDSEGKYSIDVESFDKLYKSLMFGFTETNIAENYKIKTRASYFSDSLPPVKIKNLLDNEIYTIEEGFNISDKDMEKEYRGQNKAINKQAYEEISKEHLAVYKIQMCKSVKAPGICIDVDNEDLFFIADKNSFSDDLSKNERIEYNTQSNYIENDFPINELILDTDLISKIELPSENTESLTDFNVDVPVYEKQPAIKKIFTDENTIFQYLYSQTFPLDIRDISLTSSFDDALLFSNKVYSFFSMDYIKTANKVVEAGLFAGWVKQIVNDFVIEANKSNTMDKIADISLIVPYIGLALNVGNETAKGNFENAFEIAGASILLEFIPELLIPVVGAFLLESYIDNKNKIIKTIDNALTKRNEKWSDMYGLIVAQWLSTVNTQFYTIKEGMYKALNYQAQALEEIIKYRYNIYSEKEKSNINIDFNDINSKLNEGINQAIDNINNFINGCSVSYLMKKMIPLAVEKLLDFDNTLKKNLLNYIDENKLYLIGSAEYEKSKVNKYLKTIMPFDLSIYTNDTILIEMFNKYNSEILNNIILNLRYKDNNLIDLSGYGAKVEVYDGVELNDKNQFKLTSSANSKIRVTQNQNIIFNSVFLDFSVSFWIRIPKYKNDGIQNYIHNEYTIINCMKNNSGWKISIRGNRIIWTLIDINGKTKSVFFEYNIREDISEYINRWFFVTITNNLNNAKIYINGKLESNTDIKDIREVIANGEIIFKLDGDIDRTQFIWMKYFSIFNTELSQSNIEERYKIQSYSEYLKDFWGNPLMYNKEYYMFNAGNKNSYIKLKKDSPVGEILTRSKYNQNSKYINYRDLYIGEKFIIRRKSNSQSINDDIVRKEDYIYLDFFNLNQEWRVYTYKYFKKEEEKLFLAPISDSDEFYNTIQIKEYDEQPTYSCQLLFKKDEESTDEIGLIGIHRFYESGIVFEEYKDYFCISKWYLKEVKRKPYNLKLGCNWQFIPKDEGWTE
As to the kind of experiment: Inhibition of Clostridium botulinum BoNT/B light chain after 40 mins by FRET-based assay.

Assay [6] deals with Matrix metalloproteinase-9 (Homo sapiens, UniProt P14780). The assay can be described thus: Inhibition of human MMP9.
Sequence of Matrix metalloproteinase-9 (P14780 whole entry): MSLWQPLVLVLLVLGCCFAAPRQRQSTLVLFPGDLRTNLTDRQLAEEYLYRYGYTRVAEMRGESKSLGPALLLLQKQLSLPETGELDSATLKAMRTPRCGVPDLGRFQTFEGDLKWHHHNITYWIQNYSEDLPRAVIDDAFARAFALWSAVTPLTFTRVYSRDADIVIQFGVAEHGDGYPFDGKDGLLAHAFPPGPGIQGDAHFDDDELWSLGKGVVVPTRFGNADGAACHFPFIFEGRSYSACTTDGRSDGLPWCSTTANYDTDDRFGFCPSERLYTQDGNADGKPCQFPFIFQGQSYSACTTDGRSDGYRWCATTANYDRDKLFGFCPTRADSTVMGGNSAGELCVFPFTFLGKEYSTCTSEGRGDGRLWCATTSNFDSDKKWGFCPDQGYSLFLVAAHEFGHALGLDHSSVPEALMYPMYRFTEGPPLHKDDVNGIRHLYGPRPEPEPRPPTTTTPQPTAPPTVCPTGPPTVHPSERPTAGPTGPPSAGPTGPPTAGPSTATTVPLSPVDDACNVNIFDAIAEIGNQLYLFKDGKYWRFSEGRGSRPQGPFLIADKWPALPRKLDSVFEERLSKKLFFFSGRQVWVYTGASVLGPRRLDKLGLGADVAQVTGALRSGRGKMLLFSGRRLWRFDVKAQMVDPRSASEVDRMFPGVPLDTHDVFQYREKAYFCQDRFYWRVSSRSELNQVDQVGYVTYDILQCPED
The target in assay [7] is Botulinum neurotoxin type A (Clostridium botulinum) (UniProt P0DPI0). The assay can be described thus: Ratio of Kinact to Ki for clostridium botulinum BoNT/A light chain. An outline of the steps: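 BoNT/A LC was incubated with selected inhibitor concentrations for various times. Remaining activity was then measured by the FRET assay, and kobs/[I] was derived from the plotted data using a published method.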

Assay [8] has as its target T1, Botulinum neurotoxin type A. As to the kind of experiment: Inhibition of Clostridium botulinum BoNT/A light chain-mediated SNAP-25 substrate cleavage preincubated for 90 mins by FRET assay. In a few lines: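 Compound was preincubated with BoNT/A LC for 90 min before the 40-min FRET assay (20 μM SNAP-25 peptide, 2 nM enzyme, 37 °C, ex 398/em 485 nm). IC50 is the concentration giving 50% inhibition.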

Calls of active or inactive are those of the source. No cut-off for these calls is given here.

For orientation: IC50 means the concentration needed to halve the response being measured. A lower IC50 goes with greater potency. By inhibition is commonly meant the relative decrease from the control value, in per cent.

`N#C/C(=C\c1ccc(-c2cccs2)s1)c1nc2ccccc2[nH]1`: the IC50 in assay [1] was 29 µM; in assay [5], greater than 100 µM; in assay [6] it was greater than 100 µM; in assay [8], 17 µM. The TDI result in assay [2] was “Active”. Also, in assay [3], the inhibition entry is “Active”. Besides, the inhibition in assay [4] was 58%. Moreover, the Ratio in assay [7] is 326 M⁻¹ s⁻¹.
In the case of `COc1ccc(/C=C(\C#N)c2nc3ccccc3[nH]2)cc1I`, the IC50 in assay [1] is 10 µM; in assay [5] it was greater than 100 µM; in assay [6], greater than 100 µM. In assay [3], the inhibition entry is “inactive”. The same molecule had an inhibition in assay [4] of less than 10%. Moreover, in assay [7], the Ratio stood at 979 M⁻¹ s⁻¹.
